V-ATPase pH – regulators of yeast V-ATPase proton pumping, primary screen, pHLuorin cytosolic pH fluorescence; S. cerevisiae; response, % at 10 µM; 350,000 tested, 0.37% active; AID 504577, 2011; in the data active means response mostly above about 7.3%, no sharp cut-off; inactive means mostly below about 5.4%; further: actives read high
CaV13 ICDI inh – Primary screen for inhibitors of IQ motif and Ca2+-dependent inactivation inhibitor domain binding in CACNA1D, Förster resonance energy transfer in living cells, …. HEK cells, CFP/YFP FRET ICDI-IQ, plate reader, 10 min; percent FRET-ratio fall versus neutral wells. inhibition, % at 12.3 µM. 340,000 tested, 0.098% active. AID 743397;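 active means mean replicate inhibition of at least 30% and at least 1% of replicates passing that level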;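 further: 0% = median of the neutral control wells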
NTR1 ag – agonists of human NTR1, primary screen, imaging, U2OS cells, beta-arrestin-GFP, high content. NTR1-U2OS beta-arrestin-GFP spot imaging, agonist mode. 330,000 tested, 0.17% active. Neurotensin receptor type 1 (Homo sapiens), P30989. activation, % at 20 µM;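 active means activation at or above 40% of the spot to cytoplasm intensity ratio, with at least 20 cells analyzed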;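 further: 0% = DMSO without peptide and 100% = 100 nM NTR1 peptide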
Target sequence (P30989 whole entry, looked up): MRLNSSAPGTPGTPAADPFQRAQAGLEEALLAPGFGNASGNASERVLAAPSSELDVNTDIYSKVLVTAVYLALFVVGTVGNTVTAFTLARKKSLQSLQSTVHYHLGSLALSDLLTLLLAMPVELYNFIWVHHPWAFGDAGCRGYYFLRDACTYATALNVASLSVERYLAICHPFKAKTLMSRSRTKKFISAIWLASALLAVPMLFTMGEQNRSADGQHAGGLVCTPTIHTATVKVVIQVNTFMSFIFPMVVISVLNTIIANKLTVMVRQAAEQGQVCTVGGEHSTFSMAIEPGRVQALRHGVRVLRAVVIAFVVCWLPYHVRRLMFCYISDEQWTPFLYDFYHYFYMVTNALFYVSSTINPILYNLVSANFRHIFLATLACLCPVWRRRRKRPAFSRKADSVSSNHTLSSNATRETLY
Vif inh – HIV Vif self-association inhibitors, primary screen, imaging, HEK293T, single point; HEK293T cells, Vif self-association by quenched fluorescence, 24 h; inhibition, % at 7.49 µM; 340,000 tested, 0.35% active; AID 602346, 2012; in the data active means inhibition above about 50%, passing the limit was not always enough
SR-BI HDL uptake – inhibitors of SR-BI mediated HDL lipid uptake, primary screen, ldlA[mSR-BI] cells, fluorescence, single point; inhibition, % at 12.5 µM; ldlA[mSR-BI] CHO cells, DiI-HDL uptake fluorescence, 3 h; 320,000 tested, 0.96% active;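 active means mean replicate inhibition of at least 70% and a set share of replicates each scoring 70 or more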;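 further: 0% = median of neutral control wells and 100% = median of positive control wells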
SR-BI uptake up – activators of SR-BI mediated DiI-HDL uptake, primary screen, ldlA[mSR-BI] CHO cells, DiI fluorescence; activation, % at 12.5 µM; AID 504775, 2011; 3 h; 100 = double the neutral-control signal; 320,000 tested, 0.096% active;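 active means mean replicate activation of at least 60% and every replicate at or above 60%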;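 further: 0% = median plate neutral-control signal and 100% = twice that signal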
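Material: SR-BI-overexpressing, LDLR-lacking CHO cells | Dosing: Single compound concentration, delivered by pin transfer | Probe or stimulus: Labelled HDL, 10 µg/mL | Signal: Bottom-read cell fluorescence after medium removal, ex 550/em 595 nm | Schedule: 3 h, 37 °C | Evaluation: HDL uptake via cellular fluorescence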
V-ATPase pH SP – yeast V-ATPase proton pumping modulators, confirmation, S. cerevisiae, pH-sensitive GFP, second cherry-pick. shares compounds with V-ATPase pH. S. cerevisiae pHLuorin cytosolic pH, V-ATPase proton transport. response, % at 10 µM. 980 tested, 2% active. AID 602197, 2012; in the data active means response above about 24%;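 further: plate controls were vehicle wells for no effect and positive control wells for full effect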
* hit, by the source's call; x = not tested or not shown. This is a sample that favours compounds with a hit; in the whole collection about 1.7% have one here.

SMILES	V-ATPase pH	CaV13 ICDI inh	NTR1 ag	Vif inh	SR-BI HDL uptake	SR-BI uptake up	V-ATPase pH SP
C=CCc1c(C)nc(-c2ccccc2)nc1N/N=C/c1ccccc1	-0.6	-2.5	2.7	x	61.0	-61.0	x
O=[N+]([O-])c1ccc(F)cc1OCc1nc(-c2cccs2)no1	15.2*	-10.3	x	0.3	0.5	-0.5	0.0
Cc1ccc(NC(=O)COC(=O)Cn2ccc(=O)[nH]c2=O)cc1C	2.9	-1.7	-0.7	8.1	-10.7	10.7	x
COc1cc(NC(=O)CCn2c(=O)[nH]c3ccsc3c2=O)cc(OC)c1	7.7*	-5.0	-0.8	-6.4	19.7	-19.7	1.8
COc1ccc(Cc2n[nH]c(=O)c3ccccc23)cc1OC	21.6*	x	0.3	-1.2	-20.6	20.6	3.4
Cc1nc(NC(=O)CCN2C(=O)C3CC=CCC3C2=O)sc1C (stereo not given)	-3.6	-5.3	-0.2	-1.4	-3.4	3.4	x
c1ccc(COCCCn2cc(-c3ccccc3)nn2)cc1	10.4*	-9.1	3.7	-1.6	-16.3	16.3	-2.3
O=C(NCc1ccccc1)[C@@H]1CCCN1C(=O)[C@H]1CCCN1C(=O)c1cc(F)cc(F)c1	x	-3.7	x	x	x	x	x
COc1ccccc1C/C(N)=N/OC(=O)c1ccc2c(c1)OCO2	8.5*	1.6	4.4	5.8	-6.3	6.3	3.2
O=C(NC1CCCCC1)c1cccc2c1C(=O)c1ccc(N3CCCC3)cc1S2(=O)=O	-2.0	-17.1	0.7	-0.9	-10.5	10.5	x
c1ccc(Cc2nnc3sc(-c4ccccn4)nn23)cc1	11.2*	-8.4	1.6	-5.9	-9.5	9.5	-2.2
CC(NC(=O)c1cccnc1Sc1ccccc1)c1ccc(S(N)(=O)=O)cc1 (stereo not given)	-0.5	-5.2	-0.9	-1.1	-21.3	21.3	x
O=C1CSC(c2ccccc2[N+](=O)[O-])N1c1cccc(F)c1 (stereo not given)	8.3*	-1.6	1.9	-2.2	-8.3	8.2	8.7
COc1ccc(N2CCN(C(=O)C3CCCN3S(=O)(=O)c3cccc4nsnc34)CC2)cc1 (stereo not given)	-1.5	x	-0.4	-1.2	-9.5	9.5	x
COC(=O)COc1ccc2c(c1)O/C(=C\c1cccc([N+](=O)[O-])c1)C2=O	12.7*	-2.6	12.0	1.9	x	x	3.4
COc1ccccc1C(=O)NCCC(=O)N(C)CC(=O)Nc1ccc(N2CCOCC2)cc1	2.7	-3.7	0.1	2.5	-7.2	7.2	x
Cc1cccc(C)c1NC(=O)CNC(=O)c1ccncc1	8.3*	-3.2	0.3	-8.8	-14.1	14.1	-2.0
CC(C)OP(=O)(OC(C)C)C(NC(=O)c1cccc([N+](=O)[O-])c1)C(N)=O (stereo not given)	9.1	-2.1	-4.0	4.1	-6.3	6.3	2.8
COCCCn1cc(CN2CC(N3CCCCC3)CS2(=O)=O)nn1 (stereo not given)	x	-9.6	x	x	x	x	x
CCC(CC)C(C(=O)NCc1ccccc1)N1CCN(CCN2CCOCC2)CC1 (stereo not given)	x	-4.8	x	x	x	x	x
Cc1onc(-c2ccccc2)c1C(=O)c1c[nH]c(C(=O)NCc2ccncc2)c1	10.8*	-3.2	-1.1	-6.0	-2.0	2.0	2.4
CC(C)C[C@H]1CNC(=S)N1C[C@H]1CCCN1C[C@H](Cc1ccc(O)cc1)N1C[C@H](Cc2ccccc2)N(CC2CCCCCC2)C1=S	x	-4.4	x	-3.3	x	x	x
CCCCCOc1ccc2oc(=O)c3c(c2c1)CCCN3C(=O)CN1CCCC(C(=O)OCC)C1 (stereo not given)	12.9*	-3.8	3.2	-9.8	0.7	-0.7	2.0
CCN1C(=O)C(CC(=O)Nc2ccc(OC)cc2)N(CCCN2CCN(c3ccc(F)cc3)CC2)C1=S (stereo not given)	13.3*	5.7	4.0	-0.4	44.6	-44.6	2.8
CC(=O)N1N=C(c2ccccc2)OC1(C)CC(=O)Nc1ccccc1 (stereo not given)	8.3*	-18.5	1.9	1.7	-10.4	10.4	-0.3
N#C/C(C(N)=O)=C1/CCc2ccccc2N1	12.8*	-2.6	0.4	-1.8	14.5	-14.5	3.5
